Assay [1] concerns Escherichia coli. The assay can be described thus: Antimicrobial minimum inhibitory concentration against Escherichia coli AB1932-1. In kind it is functional. The method, boiled down: (§1)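 Serial twofold tube dilution in tryptose phosphate broth. Each compound was prepared as a 1000 μg/mL aqueous stock and diluted in double-strength broth, then 2×10^5 cells were added. Tubes were incubated aerobically at 37 °C for 24 h. The MIC was taken as the lowest concentration with no visible growth.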

Assay [2] deals with Escherichia coli. In words: Minimum inhibitory concentration against Escherichia coli (Vogel). The class given is functional. A digest of the protocol:
as §1

The subject of assay [3] is Escherichia coli. The assay can be described thus: Antimicrobial minimum inhibitory concentration against Escherichia coli 100/B22. The class given is functional. A digest of the protocol:
as §1

Assay [4] has as its system Klebsiella pneumoniae. The assay can be described thus: Minimum inhibitory concentration against Klebsiella pneumonia 39645. The class given is functional. The method, boiled down: as §1
Assay [5] has as its system Proteus mirabilis. In words: Minimum antimicrobial inhibitory concentration against Proteus mirabilis MGH-1. The class given is functional. The method, boiled down: as §1
Assay [6] deals with Pseudomonas aeruginosa. In words: Minimum antimicrobial inhibitory concentration against Pseudomonas aeruginosa MGH-2. The class given is functional. A digest of the protocol: as §1
The subject of assay [7] is Staphylococcus aureus. The assay can be described thus: Minimum antimicrobial inhibitory concentration against Staphylococcus aureus. In kind it is functional. The method, boiled down: as §1
The subject of assay [8] is Streptococcus mutans. In words: Minimum plaque inhibitory concentration using a standard test organism, Streptococcus mutans OMZ-61. In kind it is functional, organism-based. A digest of the protocol:
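Ceramic hydroxylapatite plates were soaked twice for 1 min each in compound at […] (aqueous), air-dried and rinsed, then hung in sucrose beef-extract medium (pH 7.0) inoculated with late-log S. mutans OMZ-61. Incubation was anaerobic at 37 °C for 24 h, and treatment plus reinoculation were repeated for a second 24 h. Plaque was stained with 1% FD&C Red No. 3 and scored visually. The value is the lowest concentration giving no plaque while medium growth matched control.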

Some results are limits rather than exact numbers.

These results are taken from ChEMBL document CHEMBL1122519, “Bispyridinamines: a new class of topical antimicrobial agents as inhibitors of dental plaque” (1984).

What is called MIC is the smallest concentration in the dilution series that meets the test's criterion for growth inhibition. High values mean a need for much substance, low ones inhibition by little substance.

Consider `Br.Br.CCCCCCN=c1ccn(CCCCCCn2ccc(=NCCCCCC)cc2)cc1`, for which the MIC in assay [1] was 7.8 µg/mL; in assay [2], 31.3 µg/mL; in assay [3], 7.8 µg/mL; in assay [4], 125 µg/mL; in assay [5], > 250 µg/mL; in assay [6], > 125 µg/mL. The same compound came in with an MIC in assay [7] of 0.5 µg/mL. In assay [8], this compound yielded a Concentration of 1%.

Consider `Br.Br.CCCCCCCCCCCCN=c1ccn(CCCCCCn2ccc(=NCCCCCCCCCCCC)cc2)cc1`, for which the MIC in assay [1] is > 62.5 µg/mL; in assay [2] it was 31.3 µg/mL; in assay [3], 62.5 µg/mL; in assay [4], > 62.5 µg/mL; in assay [5] it was > 62.5 µg/mL; in assay [6], > 62.5 µg/mL. Moreover, the MIC in assay [7] was determined as 7.8 µg/mL. For the same compound, the Concentration in assay [8] turned out to be 0.1%.

For the compound `Br.Br.CCCCCCCCCCN=c1ccn(CCCCCCCCn2ccc(=NCCCCCCCCCC)cc2)cc1`, the minimal inhibitory concentration (MIC) in assay [1] came out at 7.8 µg/mL; in assay [2], 2 µg/mL; in assay [3], 3.9 µg/mL; in assay [4] it was 3.9 µg/mL; in assay [5], 7.8 µg/mL; in assay [6] it was 7.8 µg/mL. In addition, 1 µg/mL was the least that counted as inhibitory in assay [7] (MIC). This compound returned a Concentration in assay [8] of 0.01%.

Regarding `Br.Br.CCCCC(CC)CN=c1ccn(CCCCn2ccc(=NCC(CC)CCCC)cc2)cc1` (stereo not given), the MIC in assay [1] is 7.8 µg/mL; in assay [2] it was 62.5 µg/mL; in assay [3], 31.3 µg/mL; in assay [4], > 125 µg/mL; in assay [5], > 125 µg/mL; in assay [6], 125 µg/mL. Also, 1 µg/mL was the least that counted as inhibitory in assay [7] (MIC). Also, in assay [8], the Concentration is > 1%.

In the case of `Br.Br.N=c1ccn(CCCCCCCCCCn2ccc(=N)cc2)cc1`, the minimal inhibitory concentration (MIC) is 31.3 µg/mL in assay [1]; 62.5 µg/mL in assay [2]; 62.5 µg/mL in assay [3]; 250 µg/mL in assay [4]; > 500 µg/mL in assay [5]; 500 µg/mL in assay [6]. In assay [7], this compound displayed an MIC of 7.8 µg/mL. Also, in assay [8], the Concentration is > 1%.

For `Br.Br.CCCCCCCN=c1ccn(CCCCn2ccc(=NCCCCCCC)cc2)cc1`, the MIC was 7.8 µg/mL in assay [1]; 31.3 µg/mL in assay [2]; 15.6 µg/mL in assay [3]; > 125 µg/mL in assay [4]; > 250 µg/mL in assay [5]; > 250 µg/mL in assay [6]. The same compound had a minimum inhibitory concentration (MIC) in assay [7] of 1 µg/mL. In addition, the Concentration in assay [8] was > 1%.

With `Br.Br.Clc1ccc(N=c2ccn(CCCCCn3ccc(=Nc4ccc(Cl)cc4)cc3)cc2)cc1`, the MIC was 31.3 µg/mL in assay [1]; 125 µg/mL in assay [2]; 125 µg/mL in assay [3]; > 125 µg/mL in assay [4]; > 125 µg/mL in assay [5]; > 125 µg/mL in assay [6]. In assay [7], the MIC is 7.8 µg/mL. Besides, in assay [8], the Concentration was > 1%.

`Br.Br.N=c1ccn(CCCCCCCCn2ccc(=N)cc2)cc1`: the MIC in assay [1] was 125 µg/mL; in assay [2], 125 µg/mL; in assay [3] it was 250 µg/mL; in assay [4] it was > 500 µg/mL; in assay [5], > 500 µg/mL; in assay [6], > 500 µg/mL. In assay [7], the MIC was determined as 31.3 µg/mL. The Concentration in assay [8] is > 1%.

Take `Br.Br.CCCCCCN=c1ccn(CCCCCCCCCCn2ccc(=NCCCCCC)cc2)cc1`: the MIC in assay [1] was found to be 1 µg/mL; in assay [2], 2 µg/mL; in assay [3] it was 2 µg/mL; in assay [4], 3.9 µg/mL; in assay [5], 31.3 µg/mL; in assay [6] it was 31.3 µg/mL. The compound further had an MIC in assay [7] of 0.2 µg/mL. In assay [8], the Concentration is > 1%.

As for `Br.Br.CCCCC(CC)CN=c1ccn(CCCCCCCCCn2ccc(=NCC(CC)CCCC)cc2)cc1` (stereo not given), the minimal inhibitory concentration (MIC) was found to be 1 µg/mL in assay [1]; 1 µg/mL in assay [2]; 1 µg/mL in assay [3]; 7.8 µg/mL in assay [4]; 125 µg/mL in assay [5]; 125 µg/mL in assay [6]. Moreover, in assay [7], the MIC came to 0.3 µg/mL. In assay [8], the Concentration came to 0.004%.
